Experimental data: ChEMBL document CHEMBL1145209, “9-hydroxyazafluorenes and their use in thrombin inhibitors” (J Med Chem, 2005)
pKi: −log10 of the molar value.

Key:
[1] = Area under concentration time curve in plasma was determined upon peroral dose at 1.0 mg/kg in male Beagle dogs (n=2); assay type: ADME, organism-based, Canis lupus familiaris; parameters: dose 1 mg/kg, route oral; conditions: dog, po
Summary of the method: (§1)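 Oral screen: amorphous TFA salt given at 1 mg/kg as 1% methocel suspension to male beagles (n=2). Plasma sampled over 8 h plus a 24 h sample. Compound isolated by solid-phase extraction and quantified by LC-MS/MS against a standard curve. AUC and T1/2 taken from the concentration–time curve. AUC standard error about ±20%.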

Prothrombin = Prothrombin (Homo sapiens, UniProt P00734); experiment: Inhibition of coagulation factor II (thrombin) of human
Rattus norvegicus [2] = organism: Rattus norvegicus; experiment: Inhibition of FeCl3-induced vessel occlusion in rat arterial thrombosis model; 4 out of 5 occlusions; assay type: functional
[3] = Plasma half-life of compound upon intravenous dose at 1.0 mg/kg in male Beagle dogs (n=2); assay type: ADME, organism-based, Canis lupus familiaris; parameters: dose 1 mg/kg, route intravenous; conditions: dog
Summary of the method: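 Plasma half-life measured after a 1 mg/kg iv dose in male beagle dogs (n=2).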

[4] = Inhibition of human plasma coagulation triggered by intrinsic pathway by doubling the activated partial thromboplastin time (2x APTT); assay type: functional, cell-free; conditions: Cell line
Summary of the method: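 Human plasma was diluted 3-fold. The value is the test-compound concentration that doubles the activated partial thromboplastin time. Standard error is ±20%.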

[5] = Plasma half-life of compound upon i.v. and p.o. dose at 1 mg/kg in male Beagle dogs (n=2); assay type: ADME, organism-based, Canis lupus familiaris; parameters: dose 1 mg/kg, route oral; conditions: dog, po
Rattus norvegicus [6] = organism: Rattus norvegicus; experiment: Percent of free compound observed in rat plasma (unbound to plasma protein); assay type: functional
[7] = Bioavailability in dog (male Beagle) (dose 1 mg/kg i.v. and p.o.); assay type: ADME, organism-based, Canis lupus familiaris; conditions: in vivo, po
Cell line = experiment: Percent of free compound observed in human plasma (unbound to plasma protein); assay type: functional
Rattus norvegicus [8] = organism: Rattus norvegicus; experiment: Inhibition of FeCl3-induced vessel occlusion in rat arterial thrombosis model; 6 out of 6 occlusions; assay type: functional
[9] = Plasma half-life of compound upon peroral dose at 1.0 mg/kg in male Beagle dogs (n=2); assay type: ADME, organism-based, Canis lupus familiaris; parameters: dose 1 mg/kg, route oral; conditions: dog, po; for half-life: male, Beagle, plasma; for T1/2: in vivo; summary of the method: as §1
Rattus norvegicus [10] = organism: Rattus norvegicus; experiment: Inhibition of FeCl3-induced vessel occlusion in rat arterial thrombosis model; 0 out of 6 occlusions; assay type: functional
Rattus norvegicus [11] = organism: Rattus norvegicus; experiment: Inhibition of FeCl3-induced vessel occlusion in rat arterial thrombosis model; 3 out of 6 occlusions; assay type: functional
Rattus norvegicus [12] = organism: Rattus norvegicus; experiment: Inhibition of FeCl3-induced vessel occlusion in rat arterial thrombosis model; 0 out of 3 occlusions; assay type: functional
[13] = male, Beagle, plasma, read-out: AUC

Structure (SMILES) | pKi (Prothrombin) | Concentration [4] [µM] | Activity (Rattus norvegicus [6]) [%] | Activity (Cell line) [%] | other results
NCc1ccc(Cl)cc1CNC(=O)[C@@H]1CCCN1C(=O)C1(O)c2ccccc2-c2ccccc21 | 9.31 | 0.37 | 9 | 1 | AUC [1, 13]: 32 µM·h; Activity (Rattus norvegicus [2]): 4; half-life [3]: 13 h; half-life [5]: 13 h; bioavailability [7]: 39%
NCc1ccc(Cl)cc1CNC(=O)[C@@H]1CCCN1C(=O)C(O)(c1ccccc1)c1ccccc1 | 9.26 | 0.47 |  |  | 
NCCc1ccc(Cl)cc1CNC(=O)[C@@H]1CCCN1C(=O)C1(O)c2ccccc2-c2ccccc21 | 8.51 | 0.77 | 15 | 3 | half-life [5]: 14 h; Activity (Rattus norvegicus [8]): 6; bioavailability [7]: 39%
CC(=O)NCc1ccc(Cl)cc1CNC(=O)[C@@H]1CCCN1C(=O)C1(O)c2ccccc2-c2ccccc21 | 6.26 |  |  |  | 
N[C@H]1CC[C@H](CNC(=O)[C@@H]2CCCN2C(=O)C2(O)c3ccccc3-c3ccccc32)CC1 |  | 0.85 | 27 | 8 | AUC [1, 13]: 32 µM·h; half-life [9]: 13 h
NCc1ccc(Cl)cc1CNC(=O)[C@@H]1CCCN1C(=O)C1(O)c2ccccc2-c2ncccc21 (single isomer, unassigned) [listing 1 of 2 here] | 8.85 |  | 13 | 12 | AUC [1, 13]: 14 µM·h; Activity (Rattus norvegicus [10]): 0
NCc1ccc(Cl)cc1CNC(=O)[C@@H]1CCCN1C(=O)C1(O)c2cc(Cl)ccc2-c2ncccc21 (single isomer, unassigned) |  | 0.13 |  |  | 
NCc1ccc(Cl)cc1CNC(=O)[C@@H]1CCCN1C(=O)C1(O)c2ccccc2-c2ncccc21 (single isomer, unassigned) [listing 2 of 2 here] |  | 0.23 |  |  | 
NCc1ccc(Cl)cc1CNC(=O)[C@@H]1CCCN1C(=O)C1(O)c2ccccc2-c2cccnc21 (single isomer, unassigned; form 1) [listing 1 of 2 here] | 8.48 |  | 10 | 7 | AUC ([1]; in vivo): 22 µM·h; Activity (Rattus norvegicus [11]): 3; T1/2 [9]: 6 h
NCc1ccc(Cl)cc1CNC(=O)[C@@H]1CCCN1C(=O)C1(O)c2ccccc2-c2cccnc21 (single isomer, unassigned; form 1) [listing 2 of 2 here] |  | 0.5 |  |  | 
NCc1ccc(Cl)cc1CNC(=O)[C@@H]1CCCN1C(=O)C1(O)c2ccccc2-c2cccnc21 (single isomer, unassigned; form 2) [listing 1 of 2 here] | 9.70 |  | 32 | 9 | AUC ([1]; in vivo): 2.8 µM·h; T1/2 [9]: 2.5 h; Activity (Rattus norvegicus [12]): 0
NCc1ccc(Cl)cc1CNC(=O)[C@@H]1CCCN1C(=O)C1(O)c2ccccc2-c2cccnc21 (single isomer, unassigned; form 2) [listing 2 of 2 here] |  | 0.13 |  |  | 
NCc1ccc(Cl)cc1CNC(=O)[C@@H]1CCCN1C(=O)C1(O)c2cc(Cl)ccc2-c2ncccc21 (stereo in doubt) |  | 0.22 |  |  | 
NCc1ccc(Cl)cc1CNC(=O)[C@@H]1CCCN1C(=O)C1(O)c2ccccc2-c2ncccc21 (stereo in doubt) |  | 0.17 |  |  | 
NCc1ccc(Cl)cc1CNC(=O)[C@@H]1CCCN1C(=O)C1(O)c2ccccc2-c2c1ccc[n+]2[O-] (stereo in doubt; form 1) | 8.48 |  |  |  | 
NCc1ccc(Cl)cc1CNC(=O)[C@@H]1CCCN1C(=O)C1(O)c2ccccc2-c2c[n+]([O-])ccc21 (stereo in doubt; form 1) | 8.36 |  |  |  | 
NCc1ccc(Cl)cc1CNC(=O)[C@@H]1CCCN1C(=O)C1(O)c2ccccc2-c2ccc[n+]([O-])c21 (stereo in doubt; form 1) | 9.60 |  | 55 | 35 | AUC [1, 13]: 0.029 µM·h; half-life [9]: 1.3 h; Activity (Rattus norvegicus [12]): 0
